The results in this text go back to ChEMBL document CHEMBL1133529, “Solid-phase synthesis and biological evaluation of a combinatorial library of philanthotoxin analogues” (J Med Chem, 2000).

As a reminder, the IC50 is the point on the concentration scale where inhibition reaches its midpoint. Read a high IC50 as weaker potency.

The target of assay [1] is T1, Acetylcholine receptor; alpha1/beta1/delta/gamma (Homo sapiens, UniProt P02708+P07510+P11230+Q07001). Nature of the assay: Antagonist activity at human muscle-type nAChR (embryonic muscle) expressed in TE671 cells; (end value). The class given is functional, cell-based, TE-671. In a few lines: (§1)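 Whole-cell patch clamp of TE671 cells (embryonic muscle-type nAChR) at 17-23 °C. Pipette: 140 mM CsCl, 1 mM CaCl2, 11 mM EDTA, 5 mM HEPES pH 7.2. Compound co-applied with 10 µM acetylcholine as 1-s pulses ≥30 s apart; IC50 from peak and end currents.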
T1 sequence (P02708 whole entry): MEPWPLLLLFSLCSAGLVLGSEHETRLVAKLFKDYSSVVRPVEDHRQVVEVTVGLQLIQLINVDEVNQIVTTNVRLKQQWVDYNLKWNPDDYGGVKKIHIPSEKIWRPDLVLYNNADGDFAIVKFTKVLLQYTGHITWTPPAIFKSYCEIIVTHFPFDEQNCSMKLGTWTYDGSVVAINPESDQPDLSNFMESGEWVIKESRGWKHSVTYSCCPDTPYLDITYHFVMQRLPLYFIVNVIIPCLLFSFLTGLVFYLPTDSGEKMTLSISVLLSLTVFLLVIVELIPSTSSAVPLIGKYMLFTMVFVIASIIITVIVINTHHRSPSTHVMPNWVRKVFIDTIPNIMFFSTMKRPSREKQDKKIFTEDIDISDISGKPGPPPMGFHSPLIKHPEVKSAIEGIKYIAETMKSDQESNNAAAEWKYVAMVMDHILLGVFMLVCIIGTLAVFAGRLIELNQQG
T1 sequence (P07510 whole entry): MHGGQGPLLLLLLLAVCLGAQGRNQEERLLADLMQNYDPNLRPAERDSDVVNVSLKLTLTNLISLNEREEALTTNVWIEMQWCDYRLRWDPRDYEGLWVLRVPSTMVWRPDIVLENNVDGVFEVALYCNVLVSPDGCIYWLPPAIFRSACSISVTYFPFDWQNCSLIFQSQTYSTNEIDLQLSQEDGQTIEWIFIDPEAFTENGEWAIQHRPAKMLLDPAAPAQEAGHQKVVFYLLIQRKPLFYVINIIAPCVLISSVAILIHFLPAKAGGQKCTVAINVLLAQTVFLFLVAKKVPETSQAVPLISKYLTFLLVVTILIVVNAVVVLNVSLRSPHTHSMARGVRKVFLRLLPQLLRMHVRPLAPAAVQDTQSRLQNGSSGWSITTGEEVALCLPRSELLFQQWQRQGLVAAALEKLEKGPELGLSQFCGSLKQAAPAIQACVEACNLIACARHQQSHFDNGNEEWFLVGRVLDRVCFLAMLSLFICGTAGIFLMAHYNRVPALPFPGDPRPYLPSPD
T1 sequence (P11230 whole entry): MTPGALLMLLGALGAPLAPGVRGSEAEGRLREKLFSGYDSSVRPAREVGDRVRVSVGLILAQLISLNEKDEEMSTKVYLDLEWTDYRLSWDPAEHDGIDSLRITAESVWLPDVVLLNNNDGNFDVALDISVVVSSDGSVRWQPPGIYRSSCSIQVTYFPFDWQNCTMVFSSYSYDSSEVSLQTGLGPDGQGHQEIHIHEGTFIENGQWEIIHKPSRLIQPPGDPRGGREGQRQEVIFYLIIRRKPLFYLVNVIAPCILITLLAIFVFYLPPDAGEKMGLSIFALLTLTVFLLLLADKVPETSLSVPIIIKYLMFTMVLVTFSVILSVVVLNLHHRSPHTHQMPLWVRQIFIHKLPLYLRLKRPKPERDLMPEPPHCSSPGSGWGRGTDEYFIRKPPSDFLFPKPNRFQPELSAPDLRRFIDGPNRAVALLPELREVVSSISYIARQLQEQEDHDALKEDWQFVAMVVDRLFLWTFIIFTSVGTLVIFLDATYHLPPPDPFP
T1 sequence (Q07001 whole entry): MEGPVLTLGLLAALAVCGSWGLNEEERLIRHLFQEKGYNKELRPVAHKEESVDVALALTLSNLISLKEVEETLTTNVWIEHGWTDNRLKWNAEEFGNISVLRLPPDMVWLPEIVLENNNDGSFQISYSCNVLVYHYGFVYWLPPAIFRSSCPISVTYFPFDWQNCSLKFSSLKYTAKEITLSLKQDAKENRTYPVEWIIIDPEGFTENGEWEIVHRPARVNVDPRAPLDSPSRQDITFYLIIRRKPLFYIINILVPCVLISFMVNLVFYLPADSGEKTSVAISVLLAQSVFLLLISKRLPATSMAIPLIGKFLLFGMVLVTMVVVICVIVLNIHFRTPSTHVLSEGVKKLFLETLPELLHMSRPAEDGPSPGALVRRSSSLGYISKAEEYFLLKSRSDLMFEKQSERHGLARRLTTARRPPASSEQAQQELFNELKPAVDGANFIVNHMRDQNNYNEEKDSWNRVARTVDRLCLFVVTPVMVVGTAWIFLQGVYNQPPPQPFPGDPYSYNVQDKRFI

In assay [2] the target is T1, Acetylcholine receptor; alpha1/beta1/delta/gamma. Nature of the assay: Antagonist activity at human muscle-type nAChR (embryonic muscle) expressed in TE671 cells; (peak value). The class given is functional, cell-based, TE-671. In a few lines:
as §1

Assay [3] is described as follows: Tested for antagonist activity on non-NMDAR expressed in Xenopus Oocytes from rat brain mRNA. The class given is functional, cell-based. The method, boiled down: (§2)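 Xenopus laevis oocytes injected with rat brain RNA, kept at 18 °C ≥3 days, voltage-clamped at -80 mV. Bath saline: 120 mM NaCl, 2 mM KCl, 1.8 mM CaCl2, 10 mM HEPES pH 7.5. 100 µM kainic acid perfused 120 s, antagonist co-applied 40-80 s. IC50 from decrease of kainate-evoked current.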

Assay [4] in a line: Tested for antagonist activity on non-NMDAR (expressed in Xenopus Oocytes) from rat brain mRNA. Type of assay: functional, cell-based. In a few lines: as §2

For the compound `NCCCNCCCCNCCCNC(=O)[C@H](Cc1ccc(O)cc1)NC(=O)Cc1ccccc1`, the results for the IC50 in assay [1], in assay [2] and in assay [3] were 22.3 µM, 249 µM and 0.015 µM, respectively.
Turning to `NCCCNCCCCNCCCNC(=O)[C@H](Cc1ccc(O)cc1)NC(=O)CC1CCCCC1`, the values for the IC50 in assay [1], in assay [2] and in assay [3] were 13.2 µM, 86.9 µM and 0.18 µM, respectively.
Regarding `NCCCOCCCCOCCCNC(=O)[C@H](Cc1ccc(O)cc1)NC(=O)Cc1ccccc1`, the IC50 was found to be 12.6 µM in assay [1] and 35 µM in assay [2].
The matching figures for `NCCCOCCCCOCCCNC(=O)[C@H](Cc1ccc(O)cc1)NC(=O)CC1CCCCC1`: 5.69 µM and 25.9 µM.
The corresponding values for `NCCCCCCCCCCCCNC(=O)[C@H](Cc1ccc(O)cc1)NC(=O)CC1CCCCC1` are 151 µM and above 1000 µM.
On to `NCCCCCCCCCCCCNC(=O)[C@H](Cc1ccc(O)cc1)NC(=O)Cc1ccccc1`, for which the IC50 in assay [1] amounted to 17.2 µM; in assay [2], 388 µM.
As to `NCCCNCCCCNCCCNC(=O)[C@H](Cc1cccc(O)c1)NC(=O)Cc1ccccc1`, the IC50 came out at 10.1 µM in assay [1] and 98.2 µM in assay [2].
Regarding `NCCCCCCCCCCCCNC(=O)[C@H](Cc1cccc(O)c1)NC(=O)Cc1ccccc1`, the IC50 in assay [1] amounted to 8.05 µM; in assay [2], 105 µM.
With `NCCCOCCCCOCCCNC(=O)[C@H](Cc1cccc(O)c1)NC(=O)Cc1ccccc1`, the IC50 in assay [1] was determined as 25.3 µM; in assay [2], 50.9 µM.
On to `CCCC(=O)N[C@@H](Cc1ccc(O)cc1)C(=O)NCCCOCCCCOCCCN`, for which the 50% inhibitory concentration (IC50) is 10.9 µM in assay [1], 72.7 µM in assay [2] and above 100 µM in assay [4].
The matching figures for `CCCC(=O)N[C@@H](Cc1ccc(O)cc1)C(=O)NCCCCCCCCCCCCN`: 0.79 µM, 15.1 µM and above 100 µM.
In the case of `CCCC(=O)N[C@@H](Cc1cccc(O)c1)C(=O)NCCCOCCCCOCCCN`, the IC50 came out at 42.6 µM in assay [1] and 110 µM in assay [2].
For the compound `NCCCNCCCCNCCCNC(=O)[C@H](Cc1cccc(O)c1)NC(=O)CC1CCCCC1`, the figures for the IC50 in assay [1] and in assay [2] were 5.33 µM and 59.8 µM, respectively.
The matching figures for `NCCCOCCCCOCCCNC(=O)[C@H](Cc1cccc(O)c1)NC(=O)CC1CCCCC1`: 4.47 µM and 30.7 µM.
`CCCC(=O)N[C@@H](Cc1cccc(O)c1)C(=O)NCCCCCCCCCCCCN`: the IC50 in assay [1] was 2.43 µM; in assay [2], 104 µM.
The matching figures for `CCCC(=O)N[C@@H](Cc1cccc(O)c1)C(=O)NCCCNCCCCNCCCN`: 117 µM and above 1000 µM.
As for `CCCC(=O)N[C@@H](Cc1ccc(O)cc1)C(=O)NCCCNCCCCNCCCN` [PHILANTHOTOXIN 343], the IC50 was 11.8 µM in assay [1], 56.7 µM in assay [2] and 0.75 µM in assay [4].
